# High-throughput results deposited in PubChem by Columbia University Molecular Screening Center.
# Shown is part of a subset that was picked to be rich in hits.
# Insulin prom act – TRM-6 insulin promoter activation; TRM-6 cells (human fetal islet line), insulin promoter eGFP reporter, imaging; plate-scaled: unstimulated 0, stimulated control 100; activation, % at 2 µM; 0.81% of 130,000 active; AID 1296;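 active means activation at 2 µM above a set limit, confirmed on inspection of the cell images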;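 further: share of cells whose green reporter signal exceeds an intensity cutoff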
#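 test system = TRM-6 insulin promoter–eGFP reporter cells | benchmarks = stimulated versus unstimulated wells as plate controls | read-out basis = percent cells above green-intensity threshold, converted to percent activation versus plate controls | detection = fixed-cell fluorescence microscopy, eGFP plus Hoechst | incubation = tamoxifen pre-incubation 15 h overnight, then compound exposure 48 h at 37 °C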
# Active calls of the source: *.
SMILES,Insulin prom act
Cc1cc(C)n(C(=O)CNC(=O)c2cccs2)n1,-9
CC(C)(C)c1nc2ccccc2[nH]1,-80
O=C1/C(=C/c2ccco2)CCC1C1CCCC1 (stereo unspecified),-7
CCN(CC)c1ccc(C(=O)OCC(=O)Nc2cccc(S(=O)(=O)NC3=NCCCCC3)c2)cc1,0
OC(CN1C2=NCCN2c2ccccc21)c1ccc(Br)cc1 (stereo unspecified),-3
O=C1/C(=C/c2ccc(F)cc2)CCC1C1CCCC1 (stereo unspecified),442*
Fc1ccc(COc2ccc(Cl)cc2/C=N/Nc2nc(N3CCCC3)nc(N3CCCC3)n2)cc1,658*
N#CCSc1ccc(-c2nc3ccccc3[nH]2)cn1,-90
Cn1c(=O)c2c(nc(CN3CCN(CCO)CC3)n2Cc2cccc3ccccc23)n(C)c1=O,-9
COc1cc(/C=C(/C#N)c2ccc(F)cc2)ccc1OCc1ccc(C(=O)O)o1,-5
Nc1c(Cl)nc(-c2ccccc2)nc1Cl,0
O=C(COc1ccc(-c2nnco2)cc1)N1CCN(S(=O)(=O)c2ccc3ccccc3c2)CC1,8
O=C(CCn1c(=S)oc2ccccc21)N1CCCCC1,-70
Cn1c(Cn2c(=O)sc3ccccc32)nnc1SCC(=O)NC1CCCC1,88
Cc1cc(C)c(OCC(=O)Nc2nnn(C)n2)c(Br)c1,77*
CC1(C)CC(=O)C=C(NC2=CC3OC(c4ccccc4)OCC3OC2=O)C1 (stereo unspecified),-7
CN1c2ccccc2N(C)C1c1ccc2c(c1)OCO2,193
CNC(=O)Nc1ccccc1C(=O)NCc1ccccc1,-4
CCOC(=O)C(NC(=O)Nc1ncccn1)(Oc1ccccc1)C(F)(F)F (stereo unspecified),190*
Cc1nc(C#N)c(N/N=C/c2cccc(Cl)c2)o1,300*
CCS(=O)(=O)c1ccc(N=Nc2ccc(O)c3ncccc23)c(OC)c1,625*
Cc1csc(NC(=O)C(NS(=O)(=O)c2ccc(Br)s2)c2ccccc2)n1 (stereo unspecified),0
COc1ccc(C(=O)Nc2cccc(C(=O)NCc3ccco3)c2)cc1,-67
O=C(C1CCCCC1)N(Cc1ccccc1)c1ccccn1,238
C=CCNC(=O)CC1C(=O)NCCN1Cc1c(F)cccc1Cl (stereo unspecified),4
SMILES,Insulin prom act
O=C(CSc1nc2ccccc2s1)NNC(=S)Nc1ccccc1,-3
Cc1ccc(CNC(=O)CSc2nc3ccsc3c(=O)n2NC(=O)c2ccccc2)cc1,5
Fc1ccc2c(Cl)c(-c3nnc(-c4cccs4)o3)sc2c1,4
O=C(c1cccn2c(=O)c3cc(Cl)ccc3nc12)N1CCN(Cc2ccc3c(c2)OCO3)CC1,-9
CC(=O)Nc1ccc(NC(=O)Cn2cnc3c(nnn3Cc3ccc(F)cc3)c2=O)cc1,0
CC(C)C1OC(c2cccc(NC(=O)c3cccs3)c2)OCC1(C)C (stereo unspecified),7
O=c1cc(NCCc2ccccc2)c2ccccc2o1,133
